Experimental data published in ChEMBL document CHEMBL1129059, “Antitumor properties of some 2-[(dimethylamino)methyl]phenylgold(III) complexes” (J Med Chem, 1996).
Values joined by “and” are separate entries in the source; they are usually repeats but may differ in a detail not shown here. Equal values may be shown once.

How the values were obtained:
Mus musculus [1] = test: Compound was evaluated for antitumor activity (T/C) in PNX/109/TC carcinoma Xenograft, at a dosage 20 mg/kg on day 14; format: functional, organism-based; parameters: dose 20 mg/kg
Procedure, shortened: (§1)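 PNX/109/TC (CH1) ovarian tumor fragments implanted subcutaneously in the flanks of nude mice. Once tumors were palpable, mice were randomized into 6 per treated group and 10 controls. Dosing was ip in arachis oil on days 0, 7, 14 and 21, at the MTD and two 2-fold dilutions, with tumor dimensions taken on days 0, 7, 14, 21 and 28. T/C is treated RTV over control RTV, with RTV relative to start volume.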

Mus musculus [2] = test: Compound was evaluated for antitumor activity (RTV) in PNX/109/TC carcinoma Xenograft, at a dosage 5 mg/kg on day 28; format: functional, organism-based; parameters: dose 5 mg/kg
Procedure, shortened: (§2)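 PXN/109/TC (CH1) ovarian tumor fragments implanted subcutaneously in nude mice flanks; established palpable tumors, groups of 6 (controls 10). Dosed intraperitoneally as suspension in arachis oil on days 0, 7, 14, 21. Tumors measured days 0, 7, 14, 21, 28. RTV = 100(mean tumor volume at assessment)/(mean start volume).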

Mus musculus [3] = test: Compound was evaluated for antitumor activity (RTV) in HT1376 carcinoma Xenograft, at a dosage 25 mg/kg on day 7; format: functional, organism-based; parameters: dose 25 mg/kg
Procedure, shortened: (§3)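 HT1376 tumor fragments implanted subcutaneously in nude mice flanks; mice with established palpable tumors randomized into groups of 6 (controls 10). Compounds given intraperitoneally as suspensions in 0.5% carboxymethylcellulose in 0.9% saline, on days 0, 7, 14 and 21. Tumor dimensions on days 0, 7, 14, 21, 28. RTV = 100(mean tumor volume at assessment)/(mean start volume).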

Mus musculus [4] = test: Compound was evaluated for antitumor activity (RTV) in PNX/109/TC carcinoma Xenograft, at a dosage 5 mg/kg on day 14; format: functional, organism-based; parameters: dose 5 mg/kg; procedure, shortened: as §2
Mus musculus [5] = test: Compound was evaluated for antitumor activity (RTV) in PNX/109/TC carcinoma Xenograft, at a dosage 20 mg/kg on day 7; format: functional, organism-based; parameters: dose 20 mg/kg; procedure, shortened: as §2
Mus musculus [6] = test: Compound was evaluated for antitumor activity (RTV) in PNX/109/TC carcinoma Xenograft, at a dosage 5 mg/kg fon day 7; format: functional, organism-based; parameters: dose 5 mg/kg; procedure, shortened: as §2
Mus musculus [7] = test: Compound was evaluated for antitumor activity (RTV) in HT1376 carcinoma Xenograft, at a dosage 25 mg/kg on day 14; format: functional, organism-based; parameters: dose 25 mg/kg; procedure, shortened: as §3
Mus musculus [8] = test: Compound was evaluated for antitumor activity (T/C) in HT1376 carcinoma Xenograft, at a dosage 12.5 mg/kg on day 14; format: functional, organism-based; parameters: dose 12.5 mg/kg
Procedure, shortened: (§4)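 Subcutaneous HT1376 xenografts in nude mice, 6 per treated group and 10 controls. Intraperitoneal dosing as suspensions in 0.5% carboxymethylcellulose/0.9% saline on days 0, 7, 14, 21; tumors measured weekly to day 28. T/C = RTV of treated group / RTV of untreated control group; significance by t-test at the 5% level.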

Mus musculus [9] = test: Compound was evaluated for antitumor activity (T/C) in HT1376 carcinoma Xenograft, at a dosage 6.25 mg/kg on day 28; format: functional, organism-based; parameters: dose 6.25 mg/kg
Procedure, shortened: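 Nude mice carrying subcutaneous flank HT1376 fragments; treatment began once tumors were established and palpable, randomized into groups of 6 treated and 10 control mice. Dosing was ip as a suspension in 0.5% carboxymethylcellulose in 0.9% saline on days 0, 7, 14 and 21, at the MTD and two 2-fold dilutions. Tumors were measured on days 0-28. RTV = 100(mean volume at assessment)/(mean start volume); T/C = treated RTV/control RTV.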

Mus musculus [10] = test: Compound was evaluated for antitumor activity (T/C) in PNX/109/TC carcinoma Xenograft, at a dosage 20 mg/kg on day 28; format: functional, organism-based; parameters: dose 20 mg/kg; procedure, shortened: as §1
Mus musculus [11] = test: Compound was evaluated for antitumor activity (T/C) in PNX/109/TC carcinoma Xenograft, at a dosage 20 mg/kg on day 7; format: functional, organism-based; parameters: dose 20 mg/kg; procedure, shortened: as §1
[12] = Range is evaluated. (Highest IC50/Lowest IC50); format: functional
Mus musculus [13] = test: Compound was evaluated for antitumor activity (T/C) in PNX/109/TC carcinoma Xenograft, at a dosage 5 mg/kg on day 21; format: functional, organism-based; parameters: dose 5 mg/kg; procedure, shortened: as §1
Mus musculus [14] = test: Compound was evaluated for antitumor activity (T/C) in HT1376 carcinoma Xenograft, at a dosage 12.5 mg/kg on day 7; format: functional, organism-based; parameters: dose 12.5 mg/kg; procedure, shortened: as §4
Mus musculus [15] = test: Compound was evaluated for antitumor activity (T/C) in PNX/109/TC carcinoma Xenograft, at a dosage 5 mg/kg on day 7; format: functional, organism-based; parameters: dose 5 mg/kg; procedure, shortened: as §1
Mus musculus [16] = test: Compound was evaluated for antitumor activity (T/C) in HT1376 carcinoma Xenograft, at a dosage 12.5 mg/kg on day 21; format: functional, organism-based; parameters: dose 12.5 mg/kg; procedure, shortened: as §4

Q: Which results are given for “Acetato[2-(dimethylamino)methyl]phenyl-C,N]gold-(III)”?
A: T/C (Mus musculus [1]): 0.57; RTV (Mus musculus [2]): 673; RTV (Mus musculus [3]): 258; RTV (Mus musculus [4]): 282; RTV (Mus musculus [5]): 173; RTV (Mus musculus [6]): 160; RTV (Mus musculus [7]): 454; T/C (Mus musculus [8]): 0.98; T/C (Mus musculus [9]): 1.16; T/C (Mus musculus [10]): 0.77; T/C (Mus musculus [11]): 0.74; Range [12]: 21.6 and 31; T/C (Mus musculus [13]): 0.84; T/C (Mus musculus [14]): 0.77; T/C (Mus musculus [15]): 0.69; T/C (Mus musculus [16]): 0.77
